The subject of one assay is Nucleic Acid. Description: Binding affinity to salmon sperm DNA assessed as DNA intercalation by circular dichroism. It is filed as nucleic-acid assay. To be noted: Salmonidae. The essentials: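 CD spectra recorded in 50 mM Tris-HCl pH 8.0 with 100 mM KCl, 1 mM MgCl2 and salmon sperm DNA (25 µg/mL), inhibitor at 0, 10, 30 and 50 µM; spectral change obtained by subtracting the CD of reagent alone from the CD of DNA plus reagent.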
For orientation: Circular dichroism is the unequal absorption of left and right circularly polarised light.

The target of assay [1] is T1, DNA topoisomerase (Bos taurus) (UniProt A0JN73).
T1 sequence (whole entry): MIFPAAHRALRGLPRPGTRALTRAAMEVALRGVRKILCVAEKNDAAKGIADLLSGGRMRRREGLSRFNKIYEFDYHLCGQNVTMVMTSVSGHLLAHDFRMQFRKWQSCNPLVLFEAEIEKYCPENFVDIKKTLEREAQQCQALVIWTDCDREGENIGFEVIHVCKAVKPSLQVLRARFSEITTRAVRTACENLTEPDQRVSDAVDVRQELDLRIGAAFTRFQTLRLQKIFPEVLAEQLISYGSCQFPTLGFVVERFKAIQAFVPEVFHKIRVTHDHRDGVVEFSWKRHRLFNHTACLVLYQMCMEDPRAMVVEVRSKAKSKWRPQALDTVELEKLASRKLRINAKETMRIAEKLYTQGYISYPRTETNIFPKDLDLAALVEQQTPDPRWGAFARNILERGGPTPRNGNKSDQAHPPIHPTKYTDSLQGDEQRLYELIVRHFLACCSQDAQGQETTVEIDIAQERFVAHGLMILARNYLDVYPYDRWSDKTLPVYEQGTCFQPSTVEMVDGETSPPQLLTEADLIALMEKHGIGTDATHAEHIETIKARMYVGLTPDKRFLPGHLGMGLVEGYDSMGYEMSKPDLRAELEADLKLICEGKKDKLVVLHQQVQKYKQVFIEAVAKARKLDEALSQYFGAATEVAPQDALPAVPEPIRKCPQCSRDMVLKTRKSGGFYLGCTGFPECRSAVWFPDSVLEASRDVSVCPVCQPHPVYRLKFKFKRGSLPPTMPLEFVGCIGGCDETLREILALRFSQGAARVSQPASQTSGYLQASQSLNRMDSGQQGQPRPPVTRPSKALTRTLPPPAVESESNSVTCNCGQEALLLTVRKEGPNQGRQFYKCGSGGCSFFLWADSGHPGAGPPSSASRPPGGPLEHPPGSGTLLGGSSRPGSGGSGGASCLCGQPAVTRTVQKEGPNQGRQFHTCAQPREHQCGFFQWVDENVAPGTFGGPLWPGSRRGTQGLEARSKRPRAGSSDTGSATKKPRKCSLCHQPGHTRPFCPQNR
Description: Inhibition calf thymus topoisomerase 1 cleavage activity assessed as increase in nicked pBR322 DNA formation after 40 mins by gel electrophoresis.

Active and inactive are the calls of the source. No cut-off for these calls is given here.

For the compound `COc1cccc2c1C(=O)c1c(O)c3c(c(O)c1C2=O)C[C@@](O)(C(=O)CO)C[C@@H]3O[C@H]1C[C@H](N)[C@H](O)[C@H](C)O1`, in the assay on Nucleic Acid, the result was Active.

`CC[C@@]1(O)C(=O)OCc2c1cc1n(c2=O)Cc2cc3ccccc3nc2-1`: the outcome in assay [1] was Active. For the same compound, the result in the assay on Nucleic Acid was inactive.

For `O=C1Oc2cc(O)ccc2/C1=C\c1ccc(O)cc1`, the result (in assay [1]; in the assay on Nucleic Acid) was inactive.
